Experimental data taken from ChEMBL document CHEMBL4118021, “Studies of TAK1-centered polypharmacology with novel covalent TAK1 inhibitors” (Bioorg Med Chem, 2017).
The source made the active and inactive calls. No cut-off for these calls is given here.

Legend:
[1] = test system: SW-620; assay: Antiproliferative activity against human SW620 cells harboring KRAS G12V mutant after 72 hrs by CellTiter-Glo assay; assay type: functional, cell-based; conditions: SW-620, 72 h
[2] = Antiproliferative activity against human SW156 cells harboring wild type KRAS after 72 hrs by CellTiter-Glo assay; assay type: functional, cell-based
[3] = test system: BaF3; assay: Antiproliferative activity against mouse BA/F3 cells harboring KRAS G12D mutant after 72 hrs by CellTiter-Glo assay; assay type: functional, cell-based; conditions: BaF3, 72 h
[4] = test system: NCI-H23; assay: Antiproliferative activity against human NCI-H23 cells harboring KRAS G12C mutant after 72 hrs by CellTiter-Glo assay; assay type: functional, cell-based; conditions: NCI-H23, 72 h
Summary of the method: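 NCI-H23 or NCI-H358 cells seeded at 2000 cells/well and grown 48 h before drug. Varying doses were added and cells incubated 72 h. Viability was read as CellTiter-Glo luminescence, and growth-inhibition IC50 was calculated from dose-response curves.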

[5] = test system: SK-CO-1; assay: Antiproliferative activity against human SKCO1 cells harboring KRAS G12V mutant after 72 hrs by CellTiter-Glo assay; assay type: functional, cell-based; conditions: SK-CO-1, 72 h
[6] = test system: BaF3; assay: Antiproliferative activity against mouse BA/F3 cells after 72 hrs by CellTiter-Glo assay; assay type: cell-based; conditions: BaF3, 72 h
[7] = test system: ASPC1; assay: Antiproliferative activity against human AsPC1 cells harboring KRAS G12D mutant after 72 hrs by CellTiter-Glo assay; assay type: functional, cell-based; conditions: ASPC1, 72 h
[8] = test system: BaF3; assay: Antiproliferative activity against mouse BA/F3 cells harboring KRAS G12D mutant after 72 hrs in presence of IL-3 by CellTiter-Glo assay; assay type: functional, cell-based; conditions: BaF3, 72 h
[9] = molecular target: T1, Mitogen-activated protein kinase kinase kinase 7 (Homo sapiens, UniProt O43318); assay: Inhibition of TAK1 (unknown origin) by LanthaScreen assay
T1 sequence (O43318 whole entry): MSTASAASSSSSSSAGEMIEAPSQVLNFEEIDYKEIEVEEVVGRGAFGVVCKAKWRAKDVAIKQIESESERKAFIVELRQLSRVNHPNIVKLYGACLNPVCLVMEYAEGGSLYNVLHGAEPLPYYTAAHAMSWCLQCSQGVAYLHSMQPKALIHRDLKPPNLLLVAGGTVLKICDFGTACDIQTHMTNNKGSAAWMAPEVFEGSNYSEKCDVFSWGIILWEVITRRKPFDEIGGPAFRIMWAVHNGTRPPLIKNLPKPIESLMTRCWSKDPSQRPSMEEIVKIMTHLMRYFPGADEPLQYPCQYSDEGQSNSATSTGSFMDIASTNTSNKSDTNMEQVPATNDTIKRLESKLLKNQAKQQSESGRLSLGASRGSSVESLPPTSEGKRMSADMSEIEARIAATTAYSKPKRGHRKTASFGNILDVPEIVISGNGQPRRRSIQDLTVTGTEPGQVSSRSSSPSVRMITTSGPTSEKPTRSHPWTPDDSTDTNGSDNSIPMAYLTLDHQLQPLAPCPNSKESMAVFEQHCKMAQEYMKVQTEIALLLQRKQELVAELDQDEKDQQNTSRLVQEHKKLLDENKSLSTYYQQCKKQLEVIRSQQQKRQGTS

[10] = test system: BaF3; assay: Antiproliferative activity against mouse BA/F3 cells harboring NRAS G12D mutant after 72 hrs by CellTiter-Glo assay; assay type: functional, cell-based; conditions: BaF3, 72 h
Summary of the method: (§1)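 Ba/F3 parental or RAS-transformed cells were seeded at 1000 viable cells/well, without or with IL-3 as the line states, at 37 °C and 5% CO2. After 4 h, nine four-fold serial dilutions were added in triplicate (final 0.5–30,000 nM, 0.3% DMSO). DMSO wells served as 100% viability.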

[11] = test system: BaF3; assay: Antiproliferative activity against mouse BA/F3 cells harboring NRAS G12D mutant after 72 hrs in presence of IL-3 by CellTiter-Glo assay; assay type: functional, cell-based; conditions: BaF3, 72 h; summary of the method: as §1
[12] = test system: HEL; assay: Antiproliferative activity against human HEL cells at […] to […] nM after 72 hrs by CellTiter-Glo assay; assay type: functional, cell-based
[13] = molecular target: T2, Mitogen-activated protein kinase kinase kinase 7 (Homo sapiens) (UniProt O43318); assay: Inhibition of biotin-labeled N-(2-(2-(2-(2-(4-(4-((4-((2-Acrylamidophenyl)amino)-5-chloropyrimidin-2-yl)amino)phenyl)piperazin-1-yl)ethoxy)ethoxy)ethoxy)ethyl)-5-((3aS,4S,6aR)-2-oxohexahydro-1H-thieno[3,4-d]imidazol-4-yl)pentanamide probe binding to TAK1 in human NCI-H358 cells at 10 uM after 6 hrs by immunoblot based competitive pull down assay; assay type: cell-based
T2 sequence (whole entry): T1 sequence (O43318 whole entry)
Summary of the method: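 H358 cells given 1 or 10 μM compound for 6 h, medium removed, cells rinsed twice with cold PBS and lysed in MPER buffer. Lysates incubated overnight at 4 °C with 1 μM biotinylated covalent probe, captured on streptavidin beads, and TAK1 recovery assessed by immunoblotting with anti-TAK1 antibody.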

[14] = test system: MOLM-14; assay: Antiproliferative activity against human MOLM14 cells harboring FLT3-ITD mutant at […] to […] nM after 72 hrs by CellTiter-Glo assay; assay type: functional, cell-based
[15] = test system: NALM-6; assay: Antiproliferative activity against human NALM6 cells harboring NARS A146T mutant at […] to […] nM after 72 hrs by CellTiter-Glo assay; assay type: functional, cell-based
[16] = test system: U-937; assay: Antiproliferative activity against human U937 cells at […] to […] nM after 72 hrs by CellTiter-Glo assay; assay type: functional, cell-based
[17] = Increase in secretion of basic-FGF in TNFalpha activated RA patient-derived synovial fibroblasts at 0.6 to 3 uM preincubated for 3 hrs followed by TNFalpha stimulation measured after 18 hrs by sandwich immunoassay; conditions: human
Summary of the method: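 Primary RA patient synovial fibroblasts (donor RA2159) were seeded at 1000 cells/well, grown about 24 h, then starved overnight and again about 4 h in basal medium with 0.1% BSA. Cells were pre-incubated 3 h with inhibitor (0.6 or 3 μM) or DMSO, then stimulated 18 h with 10 ng/mL TNFα. Paired wells were pooled, in biological duplicate. Pooled supernatants were diluted 1:3 and read on Luminex bead sandwich immunoassays, with mock-medium background and spiked-ligand controls.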

[18] = Antiproliferative activity against human URMC6 cells harboring wild type KRAS after 72 hrs by CellTiter-Glo assay; assay type: functional, cell-based
[19] = molecular target: T2, Mitogen-activated protein kinase kinase kinase 7 (Homo sapiens); assay: Inhibition of TAK1 in RA patient-derived synovial fibroblasts assessed as inhibition of poly(I:C)-induced cytokine secretion at 3 uM preincubated for 3 hrs followed by poly(I:C) stimulation measured after 18 hrs by sandwich immunoassay
Summary of the method: (§2)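 Primary RA synovial fibroblasts (donor RA2159) seeded 1000 cells/well and grown ~24 h at 37 °C, 5% CO2. Starved overnight in basal medium, then ~4 h in basal medium with 0.1% BSA. Two adjacent wells pooled per replicate, in biological duplicate. Supernatants diluted 1:3 and run on Luminex 27-plex/21-plex sandwich immunoassays for 48 analytes, with spiked-ligand and mock-supernatant background controls.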

[20] = molecular target: T2, Mitogen-activated protein kinase kinase kinase 7 (Homo sapiens); assay: Inhibition of TAK1 in RA patient-derived synovial fibroblasts assessed as inhibition of IL-1alpha-induced cytokine secretion at 3 uM preincubated for 3 hrs followed by IL-1alpha stimulation measured after 18 hrs by sandwich immunoassay; summary of the method: as §2
[21] = molecular target: T2, Mitogen-activated protein kinase kinase kinase 7 (Homo sapiens); assay: Inhibition of TAK1 in RA patient-derived synovial fibroblasts assessed as inhibition of TNFalpha-induced cytokine secretion at 3 uM preincubated for 3 hrs followed by TNFalpha stimulation measured after 18 hrs by sandwich immunoassay; summary of the method: as §2
[22] = test system: PANC-1; assay: Antiproliferative activity against human PANC1 cells harboring KRAS G12D mutant after 72 hrs by CellTiter-Glo assay; assay type: functional, cell-based; conditions: PANC-1, 72 h

SMILES | IC50 [3] | IC50 [6] | IC50 [8] | IC50 [9] | other results
CC(C)Nc1cc(-c2c[nH]c(C(=O)N[C@H](CO)c3cccc(Cl)c3)c2)c(Cl)cn1 [ULIXERTINIB] | 468 nM | 2230 nM | 8610 nM | – | IC50 [1]: 499 nM; IC50 [2]: 1240 nM; IC50 [4]: 1000 nM; IC50 [5]: 356 nM; IC50 [7]: 849 nM
Cn1cnc2c(F)c(Nc3ccc(Br)cc3Cl)c(C(=O)NOCCO)cc21 [SELUMETINIB] | 100 nM | – | > 10000 nM | – | IC50 [1]: 15 nM; IC50 [5]: 117 nM; IC50 [7]: 64.2 nM
C=CC(=O)Nc1ccccc1Oc1ccnc(Nc2ccc(N3CCN(C)CC3)cc2)n1 | – | 1930 nM | 1400 nM | 950 nM | –
C=CC(=O)Nc1ccccc1-n1ccc2cnc(Nc3ccc(N4CCN(C)CC4)cc3)nc21 | 905 nM | 3270 nM | – | 3010 nM | IC50 [10]: 2040 nM
C=CC(=O)Nc1cc(NC(C)=O)ccc1Nc1nc(Nc2ccc(N3CCN(C)CC3)cc2)ncc1Cl | 1350 nM | – | 3730 nM | 1640 nM | –
C=CC(=O)Nc1ccccc1Sc1nc(Nc2ccc(N3CCN(C)CC3)cc2)ncc1Cl | 962 nM | 838 nM | 763 nM | 83 nM | –
C=CC(=O)Nc1ccccc1Oc1nc(Nc2cnn(C(F)F)c2)ncc1Cl | 67 nM | 539 nM | 414 nM | 7 nM | IC50 [11]: 277 nM; IC50 [10]: 92 nM; Activity [12]: inactive; inhibition [13]: Active; Activity [14]: Active; Activity [15]: inactive; Activity [16]: Active
C=CC(=O)Nc1ccccc1Oc1nc(Nc2cnn(C)c2)ncc1Cl | 308 nM | 2940 nM | 859 nM | 7.3 nM | IC50 [11]: 1020 nM; IC50 [10]: 179 nM
CCN1CCN(Cc2ccc(NC(=O)c3ccc(C)c(Oc4ccnc5[nH]ccc45)c3)cc2C(F)(F)F)CC1 | – | – | – | – | Activity [17]: Non-Toxic
C=CC(=O)Nc1ccccc1Oc1nc(Nc2ccc(N3CCN(C)CC3)cc2)ncc1OC | 57 nM | 476 nM | 310 nM | 75 nM | –
C=CC(=O)Oc1ccccc1Nc1nc(Nc2ccc(N3CCN(C)CC3)cc2)ncc1Cl | 44 nM | 234 nM | 555 nM | 3.3 nM | –
CCC(=O)Nc1ccccc1Oc1nc(Nc2cnn(CCOC)c2)ncc1Cl | 923 nM | 2080 nM | 3600 nM | 1230 nM | IC50 [18]: 1490 nM; IC50 [1]: 1650 nM; inhibition [13]: inactive; IC50 [5]: 2620 nM; Activity [14]: Active; IC50 [7]: 5020 nM; inhibition [19]: inactive; inhibition [20]: inactive; inhibition [21]: inactive; Activity [16]: Active
C=CC(=O)Oc1ccccc1Nc1nc(Nc2cccc(N3CCOCC3)c2)ncc1Cl | – | – | 839 nM | 3.2 nM | inhibition [13]: Active
C=CC(=O)Nc1ccccc1Oc1nc(Nc2ccc(N3CCN(C)CC3)cc2)ncc1C1CC1 | 181 nM | 1340 nM | 1190 nM | 57 nM | –
C=CC(=O)Nc1ccccc1Oc1nc(Nc2ccc(N3CCN(C)CC3)cc2)nc(N)c1Cl | – | – | 3530 nM | 2750 nM | –
CCC(=O)Nc1ccccc1Nc1nc(Nc2ccc(N3CCN(C)CC3)cc2)ncc1Cl | – | – | 9 nM | 1630 nM | IC50 [18]: 263 nM; IC50 [1]: 247 nM; IC50 [2]: 363 nM; IC50 [22]: 426 nM; inhibition [13]: inactive; IC50 [5]: 54 nM; IC50 [7]: 73 nM
C=CC(=O)Nc1ccccc1Oc1nc(Nc2ccc(N3CCN(C)CC3)cc2)ncc1C | 113 nM | 385 nM | 357 nM | 92 nM | –
C=CC(=O)Nc1ccccc1Oc1nc(Nc2cnn(C3CCOCC3)c2)ncc1Cl | 69 nM | – | 719 nM | 4.6 nM | –
C=CC(=O)Oc1ccccc1Nc1nc(Nc2cccc(N3CCN(C(C)=O)CC3)c2)ncc1Cl | 280 nM | – | 460 nM | 1.7 nM | –
C=CC(=O)Oc1ccccc1Nc1nc(Nc2ccc(N3CCOCC3)cc2)ncc1Cl | 56 nM | 423 nM | 745 nM | 4.4 nM | IC50 [11]: 390 nM; IC50 [10]: 47 nM; Activity [12]: inactive; Activity [14]: Active; Activity [15]: inactive; Activity [16]: Active
Cn1c(=O)n(-c2ccc(C(C)(C)C#N)cc2)c2c3cc(-c4cnc5ccccc5c4)ccc3ncc21 [DACTOLISIB] | – | – | – | – | IC50 [4]: 1000 nM
